Consider ten molecules from paper PMC9037807 (RSC Advances, 2021).

For one series, the system named is rat stomach. Put plainly: Ulcerogenic liability. In kind it is in vivo. The conditions noted are these: rats sacrificed 4 h after drug administration.
The next series deals with rat's stomach. Briefly: Histo-pathological study of glandular and non-glandular stomach. In kind it is in vivo. The conditions noted are these: text description.
Series [1] deals with carrageenan-induced rat paw edema. Put plainly: Carrageenan-induced rat paw edema model. It is filed as in vivo. The conditions noted are these: 10 mg kg−1 po, n = 4; for Edema inhibition %, 1 h / Edema thickness ± SEM, 1 h: 1 h after carrageenan injection; for Edema inhibition %, 3 h / Edema thickness ± SEM, 3 h: 3 h after carrageenan injection; for Edema inhibition %, 6 h / Edema thickness ± SEM, 6 h: 6 h after carrageenan injection. The method, boiled down:
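Rats were dosed orally with test compound (10 mg kg−1) in 5% aqueous DMSO (v/v). […] Thirty minutes after dosing, 0.02 ml of 1% carrageenan was injected sub-plantar. Paw thickness was measured 1, 3 and 6 h after injection, and edema inhibition % was calculated from paw thickness.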

Another series deals with T1, ovine COX-2 (Ovis aries, UniProt P79208).
T1 sequence (P79208 17-603): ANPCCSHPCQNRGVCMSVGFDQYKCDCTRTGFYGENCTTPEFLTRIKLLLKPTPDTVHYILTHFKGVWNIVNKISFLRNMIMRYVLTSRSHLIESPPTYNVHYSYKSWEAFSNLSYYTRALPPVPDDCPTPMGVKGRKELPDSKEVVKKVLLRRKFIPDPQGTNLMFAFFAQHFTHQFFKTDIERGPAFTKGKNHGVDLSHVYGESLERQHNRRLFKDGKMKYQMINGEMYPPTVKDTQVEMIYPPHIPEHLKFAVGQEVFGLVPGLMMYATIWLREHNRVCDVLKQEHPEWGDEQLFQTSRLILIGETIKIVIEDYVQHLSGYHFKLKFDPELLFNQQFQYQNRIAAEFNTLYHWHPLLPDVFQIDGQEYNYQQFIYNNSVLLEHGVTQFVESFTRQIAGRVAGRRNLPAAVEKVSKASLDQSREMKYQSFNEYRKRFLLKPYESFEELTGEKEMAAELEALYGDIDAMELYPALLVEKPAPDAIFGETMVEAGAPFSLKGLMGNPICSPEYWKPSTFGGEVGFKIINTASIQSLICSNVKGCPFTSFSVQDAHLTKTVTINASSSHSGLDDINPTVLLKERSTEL
Put plainly: In vitro cyclooxygenase. In kind it is biochemical. The conditions noted are these: for Selectivity index (SI): COX-1 IC50/COX-2 IC50.

In a further series the target is T2, ovine COX-1 (Ovis aries, UniProt P05979).
T2 sequence (P05979 25-600): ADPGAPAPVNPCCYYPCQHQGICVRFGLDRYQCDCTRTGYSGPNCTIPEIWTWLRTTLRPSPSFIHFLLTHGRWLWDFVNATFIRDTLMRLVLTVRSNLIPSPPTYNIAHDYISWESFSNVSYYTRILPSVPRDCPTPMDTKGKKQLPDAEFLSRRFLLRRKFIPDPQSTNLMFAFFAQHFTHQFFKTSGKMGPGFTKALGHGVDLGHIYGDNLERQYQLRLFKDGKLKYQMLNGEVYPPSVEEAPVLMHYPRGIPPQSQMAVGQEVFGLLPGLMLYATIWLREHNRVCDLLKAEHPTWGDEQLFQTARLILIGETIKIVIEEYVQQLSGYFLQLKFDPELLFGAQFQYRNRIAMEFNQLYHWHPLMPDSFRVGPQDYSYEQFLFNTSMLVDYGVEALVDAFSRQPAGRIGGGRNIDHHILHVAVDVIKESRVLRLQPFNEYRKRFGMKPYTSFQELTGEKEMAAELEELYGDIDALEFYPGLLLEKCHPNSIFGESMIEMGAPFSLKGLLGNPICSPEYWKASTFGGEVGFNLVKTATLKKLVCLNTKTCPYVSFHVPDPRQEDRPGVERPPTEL
Put plainly: In vitro cyclooxygenase. In kind it is biochemical.

The structures appear in SMILES notation.

For `CS(=O)(=O)c1ccc(-c2nc3ccccc3n2CC(=O)N/N=C/c2ccc(Cl)cc2)cc1` [11b, (E)-N′-(4-Chlorobenzylidene)-2-(2-(4-(methylsulfonyl)phenyl)-1H-benzo[d]imidazol-1-yl) acetohydrazide], in the series with rat stomach, the “Ulcer index, mean” value worked out at 0.83 mm. The “Severity of histopathological lesions of the stomach (in words)” value with rat's stomach was “mild pathological lesions”. Further, in series [1], the “Edema inhibition %, 1 h” value is recorded as 86%; the “Edema thickness ± SEM, 1 h” value was determined as 0.357 ± 0.012 mm; the “Edema inhibition %, 3 h” value worked out at 93%; the “Edema thickness ± SEM, 3 h” value was 0.155 ± 0.002 mm. Moreover, in series [1], the “Edema inhibition %, 6 h” value is on record as 95% and the “Edema thickness ± SEM, 6 h” value is 0.094 ± 0.006 mm. Further, at ovine COX-2, the IC50 was 0.1 µM and the “Selectivity index (SI)” value was determined as 134. This molecule displayed an IC50 against ovine COX-1 of 13.4 µM.
With `CS(=O)(=O)c1ccc(-c2nc3cc(Cl)ccc3n2CC(=O)N/N=C/c2ccc(F)cc2)cc1` [11h, (E)-N′-(4-Fluorobenzylidene)-2-(5-chloro-2-(4-(methylsulfonyl)phenyl)-1H-benzo[d]imidazol-1-yl) acetohydrazide], in series [1], the “Edema inhibition %, 1 h” value came to 50%; the “Edema thickness ± SEM, 1 h” value is 1.30 ± 0.079 mm; the “Edema inhibition %, 3 h” value amounted to 52%; the “Edema thickness ± SEM, 3 h” value is on record as 1.063 ± 0.020 mm. For the same molecule, in series [1], the “Edema inhibition %, 6 h” value amounted to 60% and the “Edema thickness ± SEM, 6 h” value is 0.754 ± 0.026 mm. Further, on ovine COX-2, 0.22 µM corresponded to half-maximal inhibition (IC50) and the “Selectivity index (SI)” value was 36. In addition, at ovine COX-1, the IC50 is 7.98 µM.
Take `Cc1ccc2c(c1)nc(-c1ccc(S(C)(=O)=O)cc1)n2CC(=O)N/N=C/c1ccc(Cl)cc1` [11j, (E)-N′-(4-Chlorobenzylidene)-2-(5-methyl-2-(4-(methylsulfonyl)phenyl)-1H-benzo[d]imidazol-1-yl) acetohydrazide]: in series [1], the “Edema inhibition %, 1 h” value was determined as 81%; the “Edema thickness ± SEM, 1 h” value is reported as 0.505 ± 0.022 mm; the “Edema inhibition %, 3 h” value came to 91%; the “Edema thickness ± SEM, 3 h” value amounted to 0.194 ± 0.018 mm. Also, in series [1], the “Edema inhibition %, 6 h” value was 93% and the “Edema thickness ± SEM, 6 h” value is on record as 0.129 ± 0.008 mm. Also, on ovine COX-2, 0.11 µM corresponded to half-maximal inhibition (IC50) and the “Selectivity index (SI)” value is 102. The molecule also yielded an IC50 against ovine COX-1 of 11.2 µM.
As for `COc1ccc(/C=N/NC(=O)Cn2c(-c3ccc(S(C)(=O)=O)cc3)nc3cc(C)ccc32)cc1` [11k, (E)-N′-(4-Methoxybenzylidene)-2-(5-methyl-2-(4-(methylsulfonyl)phenyl)-1H-benzo[d]imidazol-1-yl) acetohydrazide], in the series on rat stomach, the “Ulcer index, mean” value is listed as 4.5 mm. In the series with rat's stomach, the “Severity of histopathological lesions of the stomach (in words)” value is on record as “mild to moderate lesions”. In series [1], the “Edema inhibition %, 1 h” value was 82%; the “Edema thickness ± SEM, 1 h” value was 0.464 ± 0.014 mm; the “Edema inhibition %, 3 h” value was 92%; the “Edema thickness ± SEM, 3 h” value came out at 0.189 ± 0.017 mm. Also, in series [1], the “Edema inhibition %, 6 h” value is 94% and the “Edema thickness ± SEM, 6 h” value is on record as 0.111 ± 0.009 mm. In addition, on ovine COX-2, 0.1 µM corresponded to half-maximal inhibition (IC50) and the “Selectivity index (SI)” value worked out at 123. Besides, the IC50 against ovine COX-1 was 12.3 µM.
As for `Cc1ccc2c(c1)nc(-c1ccc(S(C)(=O)=O)cc1)n2CC(=O)N/N=C/c1ccc(F)cc1` [11l, (E)-N′-(4-Fluorobenzylidene)-2-(5-methyl-2-(4-(methylsulfonyl)phenyl)-1H-benzo[d]imidazol-1-yl) acetohydrazide], in series [1], the “Edema inhibition %, 1 h” value is 47%; the “Edema thickness ± SEM, 1 h” value was 1.378 ± 0.009 mm; the “Edema inhibition %, 3 h” value is listed as 51%; the “Edema thickness ± SEM, 3 h” value was found to be 1.102 ± 0.086 mm. Further, in series [1], the “Edema inhibition %, 6 h” value is listed as 55% and the “Edema thickness ± SEM, 6 h” value is listed as 0.860 ± 0.010 mm. Further, on ovine COX-2, half-maximal inhibition (IC50) required 0.34 µM and the “Selectivity index (SI)” value came to 23. The IC50 on ovine COX-1 stood at 7.96 µM.
Turning to `C/C(=N\NC(=O)Cn1c(-c2ccc(S(C)(=O)=O)cc2)nc2ccccc21)c1ccccc1` [12a, (E)-2-(2-(4-(Methylsulfonyl)phenyl)-1H-benzo[d]imidazol-1-yl)-N′-(1-phenylethylidene) acetohydrazide], in series [1], the “Edema inhibition %, 1 h” value turned out to be 50%; the “Edema thickness ± SEM, 1 h” value came out at 1.308 ± 0.101 mm; the “Edema inhibition %, 3 h” value was 54%; the “Edema thickness ± SEM, 3 h” value is recorded as 1.017 ± 0.024 mm. Further, in series [1], the “Edema inhibition %, 6 h” value was 60% and the “Edema thickness ± SEM, 6 h” value was determined as 0.766 ± 0.006 mm. Moreover, at ovine COX-2, the IC50 worked out at 0.28 µM and the “Selectivity index (SI)” value worked out at 32. The molecule further displayed an IC50 on ovine COX-1 of 8.97 µM.
In the case of `C/C(=N\NC(=O)Cn1c(-c2ccc(S(C)(=O)=O)cc2)nc2ccccc21)c1ccc(Cl)cc1` [12b, (E)-N′-(1-(4-Chlorophenyl)ethylidene)-2-(2-(4-(methylsulfonyl)phenyl)-1H-benzo[d]imidazol-1-yl) acetohydrazide], in series [1], the “Edema inhibition %, 1 h” value is reported as 80%; the “Edema thickness ± SEM, 1 h” value was determined as 0.522 ± 0.009 mm; the “Edema inhibition %, 3 h” value was 89%; the “Edema thickness ± SEM, 3 h” value is on record as 0.240 ± 0.014 mm. In series [1], the “Edema inhibition %, 6 h” value was found to be 95% and the “Edema thickness ± SEM, 6 h” value stood at 0.104 ± 0.005 mm. Further, on ovine COX-2, the IC50 was determined as 0.1 µM and the “Selectivity index (SI)” value came out at 125. The IC50 against ovine COX-1 came to 12.5 µM.
In the case of `C/C(=N\NC(=O)Cn1c(-c2ccc(S(C)(=O)=O)cc2)nc2cc(C)ccc21)c1ccc(Cl)cc1` [12f, (E)-N′-(1-(4-Chlorophenyl)ethylidene)-2-(5-methyl-2-(4-(methylsulfonyl)phenyl)-1H-benzo[d]imidazol-1-yl) acetohydrazide], in series [1], the “Edema inhibition %, 1 h” value turned out to be 60%; the “Edema thickness ± SEM, 1 h” value amounted to 1.038 ± 0.014 mm; the “Edema inhibition %, 3 h” value worked out at 64%; the “Edema thickness ± SEM, 3 h” value is 0.801 ± 0.013 mm. In series [1], the “Edema inhibition %, 6 h” value stood at 70% and the “Edema thickness ± SEM, 6 h” value came to 0.563 ± 0.012 mm. At ovine COX-2, the IC50 was 0.19 µM and the “Selectivity index (SI)” value amounted to 57. On ovine COX-1, this molecule yielded an IC50 of 10.9 µM.
For the molecule `Cc1ccc(-c2cc(C(F)(F)F)nn2-c2ccc(S(N)(=O)=O)cc2)cc1` [Celecoxib, celecoxib, reference compound], the “Ulcer index, mean” value with rat stomach is 3.5 mm. In the series on rat's stomach, the “Severity of histopathological lesions of the stomach (in words)” value is “mild lesions”. Besides, in series [1], the “Edema inhibition %, 1 h” value was found to be 74%; the “Edema thickness ± SEM, 1 h” value is 0.690 ± 0.017 mm; the “Edema inhibition %, 3 h” value was 94%; the “Edema thickness ± SEM, 3 h” value turned out to be 0.142 ± 0.009 mm. In addition, in series [1], the “Edema inhibition %, 6 h” value worked out at 96% and the “Edema thickness ± SEM, 6 h” value is 0.070 ± 0.005 mm.
In the case of `COc1ccc2c(c1)c(CC(=O)O)c(C)n2C(=O)c1ccc(Cl)cc1` [Indomethacin, indomethacin, reference compound], the “Ulcer index, mean” value with rat stomach is given as 13 mm. Moreover, in the series with rat's stomach, the “Severity of histopathological lesions of the stomach (in words)” value is “severe lesions”. In addition, in series [1], the “Edema inhibition %, 3 h” value is 96%; the “Edema thickness ± SEM, 3 h” value is reported as 0.083 ± 0.005 mm; the “Edema inhibition %, 6 h” value came out at 97%; the “Edema thickness ± SEM, 6 h” value amounted to 0.051 ± 0.004 mm.

As a reminder, the IC50 is the midpoint of a concentration-inhibition curve. Lower therefore signals greater potency.
